Bioassay records: PubChem BioAssay, several laboratories
In the library only some 1.7% were active in any assay of this set; here they are far more common.
IDE act: human IDE activators in live cells, primary screen, fluorescence polarization, HEK cells, FAbeta-B substrate. AID 493087, 2011. activation, % at 5.96 µM. Insulin-degrading enzyme (Homo sapiens), P14735. FAbeta-B cleavage; 0% vehicle, 100% cell-free pure enzyme wells. 0.073% of 340,000 active;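 active = activation above the mean of all tested compounds plus 3 SD, set per screening campaign, cut at about 17% in these data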
Target sequence (P14735 whole entry, looked up): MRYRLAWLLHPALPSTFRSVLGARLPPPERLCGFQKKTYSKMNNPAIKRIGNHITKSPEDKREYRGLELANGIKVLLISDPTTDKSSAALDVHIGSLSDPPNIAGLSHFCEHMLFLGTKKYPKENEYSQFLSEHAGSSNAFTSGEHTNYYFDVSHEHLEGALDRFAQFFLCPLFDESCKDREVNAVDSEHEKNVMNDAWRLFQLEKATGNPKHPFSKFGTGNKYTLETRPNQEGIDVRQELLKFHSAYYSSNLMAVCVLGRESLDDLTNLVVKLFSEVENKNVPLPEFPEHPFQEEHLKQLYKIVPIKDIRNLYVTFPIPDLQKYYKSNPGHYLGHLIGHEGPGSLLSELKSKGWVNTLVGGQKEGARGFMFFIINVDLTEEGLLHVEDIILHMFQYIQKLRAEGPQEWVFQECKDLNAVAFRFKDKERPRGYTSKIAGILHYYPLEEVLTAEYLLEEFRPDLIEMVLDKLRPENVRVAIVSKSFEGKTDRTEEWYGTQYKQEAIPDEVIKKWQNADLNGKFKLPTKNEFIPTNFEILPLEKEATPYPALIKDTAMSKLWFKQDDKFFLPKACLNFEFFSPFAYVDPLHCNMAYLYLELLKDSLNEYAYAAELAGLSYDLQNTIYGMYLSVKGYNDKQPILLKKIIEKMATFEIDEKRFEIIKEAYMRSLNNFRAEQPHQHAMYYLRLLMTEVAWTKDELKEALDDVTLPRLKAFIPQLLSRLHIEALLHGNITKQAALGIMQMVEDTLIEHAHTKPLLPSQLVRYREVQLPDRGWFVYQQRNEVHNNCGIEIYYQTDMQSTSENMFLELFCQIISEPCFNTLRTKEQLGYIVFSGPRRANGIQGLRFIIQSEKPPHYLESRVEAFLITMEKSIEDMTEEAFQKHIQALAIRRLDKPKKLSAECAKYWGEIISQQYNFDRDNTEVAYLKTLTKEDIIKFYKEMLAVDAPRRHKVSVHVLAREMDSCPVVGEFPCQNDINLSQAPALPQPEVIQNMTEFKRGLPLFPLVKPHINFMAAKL
CSN deneddyl inh: inhibitors of CSN-mediated cullin deneddylation, primary screen, biochemical, fluorescence polarization, uHTS; COP9 signalosome complex subunit 5 (Homo sapiens), Q92905; Purified CSN, SCF-Nedd8-OG deneddylation; inhibition, % at 12.5 µM; 0.38% of 360,000 active; AID 651999, 2013;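 active = pattern-corrected inhibition above about 35%, with an unprinted fluorescence ratio check between 0.5 and 1.5, limit read from the data, passing the limit was not always enough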;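 note: 0% = enzyme with substrate and 100% = substrate without enzyme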
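Test system: purified human Csn5 enzyme expressed in HEK293T cells. Amount: 0.24 nM enzyme. Reagent: SCFSkp2-Nedd8OG substrate at 10 nM final. Schedule: 90 min incubation of compound, enzyme and substrate at room temperature. Detection: fluorescence polarization. Read-out: % inhibition of substrate cleavage by Csn5.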
IDE cell inh: human IDE inhibitors in live cells, primary screen, fluorescence polarization, HEK cells, FAbetaB substrate | Insulin-degrading enzyme (Homo sapiens), P14735 | 0.41% of 320,000 active | inhibition, % at 5.59 µM | FAbetaB cleavage;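 active = percent inhibition above the average of all tested compounds plus 3 SD, set per screening campaign, cut at about 16% in these data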;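 note: IDE supplied by intact live HEK cells; FP after avidin binding of uncleaved biotin substrate so inhibition keeps polarization high; 0% = DMSO wells and 100% = 60 µM reference IDE inhibitor Ii1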
Rpn11 inh: Rpn11 (PSMD14) deubiquitinase inhibitors, primary screen, biochemical, fluorescence polarization, uHTS; 26S proteasome non-ATPase regulatory subunit 14 (Homo sapiens), O00487; human 26S proteasome, Ub4-pepOG fluorescence polarization; 20S core pre-blocked with epoxomicin; inhibition, % at 20 µM; 0.59% of 360,000 active; AID 588493, 2011;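 active = inhibition at 20 µM, scaled to each plate's controls, above about 33%, limit read from the data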
HNF4A DNA FP: change in binding of human HNF4A to DNA, primary screen, biochemical, fluorescence polarization, FITC-DNA | AID 1224865, 2016 | 1 h | 0.3% of 360,000 active | Hepatocyte nuclear factor 4-alpha (Homo sapiens), P41235 | activity change, % at 10 µM; in the data active = activity change above about 30%, passing the limit was not always enough
TPT1 inhibitor: Candida albicans TPT1 enzyme inhibitors, primary screen, biochemical, fluorescence polarization; tRNA 2'-phosphotransferase TPT1 (Candida albicans SC5314); recombinant caTPT1, FP RNA substrate dephosphorylation; inhibition, % at 5 µM; 0.81% of 300,000 active;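 active = inhibition above the mean of all tested compounds plus 3 SD, set per screening campaign, cut at about 24% in these data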;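 note: plate controls were DMSO alone for no effect and ferristatin control at 100 nM for full effect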
Rpn11 inh conf: Rpn11 (PSMD14) deubiquitinase inhibitors, confirmation, biochemical, fluorescence polarization, single concentration; shares compounds with Rpn11 inh; purified human 26S proteasome, Ub4-pepOG fluorescence polarization; proteasome pretreated with epoxomicin; inhibition, % at 20 µM; 29% of 1,900 active
MMP-2 counter-1: MMP-2 enzyme inhibition, confirmation, counter-screen for RPN11 inhibitor project, biochemical, fluorescence, single concentration. recombinant MMP-2, FRET peptide cleavage fluorescence. 4% of 1,900 active. shares compounds with Rpn11 inh. inhibition, % at 20 µM;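 note: human MMP-2 activated beforehand with APMA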
Thrombin inh: bovine thrombin protease inhibition, confirmation, counter-screen for Rpn11 inhibitor project, biochemical, fluorescence polarization, single concentration; shares compounds with Rpn11 inh; bovine thrombin cleavage of Ub4-pepOG; inhibition, % at 20 µM; 13% of 1,900 active; AID 602333, 2012;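 active = mean inhibition at least 40% at 20 µM, or signal 3 deviations below plate average, so some actives read negative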;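 note: plate controls were thrombin with DMSO for no effect and buffer wells lacking thrombin for full effect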
CSN deneddyl val: Csn5 deneddylation inhibitors, confirmation, biochemical, fluorescence polarization, single concentration, SCF-Nedd8OG substrate; shares compounds with CSN deneddyl inh; Csn5 deneddylation of SCF-Nedd8OG, 90 min; inhibition, % at 16.6 µM; 62% of 540 active; in the data active = inhibition above about 50%;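 note: 0% = DMSO with enzyme and 100% = no enzyme wells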
MMP-2 counter-2: MMP-2 protease inhibition counter-screen, confirmation, counter-screen for CSN deneddylation inhibitor project, biochemical, fluorescence, single concentration; recombinant MMP-2, FRET substrate fluorescence, 60 min; shares compounds with CSN deneddyl inh; 33% of 540 active; inhibition, % at 16.6 µM; AID 720655, 2013;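 active = corrected plate-normalized z-score of 5 or more, or -5 or less, or inhibition of 15% or more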;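 note: plate controls were DMSO wells with enzyme for no effect and buffer wells lacking MMP-2 for full effect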
Thrombin counter: counter-screen for CSN deneddylation inhibitors: bovine thrombin inhibition; inhibition, % at 16.6 µM; 49% of 540 active; shares compounds with CSN deneddyl inh; bovine thrombin cleavage of Ub4-pepOG, fluorescence polarization;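 active = inhibition at or above a set limit, with a fluorescence interference ratio between 0.5 and a set maximum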
HNF4A confirm: change in HNF4A binding to DNA, retest, confirmation, biochemical, fluorescence polarization, FITC-DNA | 99% of 210 active | 1 h | shares compounds with HNF4A DNA FP | activity change, % at 12.5 µM; call rule not given here
An asterisk follows results filed as active; / = no result shown; + = active, no number; ! = not confirmed by another sample. Cut-off read from the data, not from the text of the source, unless noted: active = inhibition above about 40%; inactive = the rest.

SMILES | IDE act | CSN deneddyl inh | IDE cell inh | Rpn11 inh | HNF4A DNA FP | TPT1 inhibitor | Rpn11 inh conf | MMP-2 counter-1 | Thrombin inh | HNF4A confirm | others
Cc1ccc(C)c(S(=O)(=O)N2CCN(C(=O)C3CC3C)CC2)c1 (stereo not given) | -6 | -1 | -2 | 0 | -1 | 2 | / | / | / | /
C/C(=N\NC(=O)c1ccc(OC2OCCOC2Oc2ccc(C(=O)N/N=C(\C)c3ccncc3)cc2)cc1)c1ccncc1 (stereo not given) | -1 | 99* | 0 | + | 157* | 2 | 192* | -489 | 51* | 204*
Cc1cccc(NC(=O)c2cc3c(=O)n4ccccc4nc3s2)c1 | -8 | 9 | -5 | 95* | 45* | -1 | 7 | -84 | -21 | 55*
OC[C@@H]1CN(Cc2ccco2)C[C@H](n2cnc3c(N4CCN(c5ccccc5)CC4)ncnc32)O1 | / | 0 | / | -1 | -1 | / | / | / | / | /
O=c1c(Cl)c(N/N=C/c2ccc(Cl)cc2)cnn1-c1ccccc1 | -1 | 28 | 2 | 115* | 39* | -1 | 17 | -15 | 2 | 45*
O=C(O)CN1C(=O)/C(=C\c2cc(Br)ccc2OCc2ccc(Cl)cc2Cl)SC1=S | 4 | 36* | 3 | 80* | -22 | -3 | 13 | 11 | 79* | / | CSN deneddyl val=33;MMP-2 counter-2=2;Thrombin counter=8
S=C(c1cccs1)N1CCN(c2ccccc2)CC1 | 1 | 1 | / | -26 | 1 | / | / | / | / | /
COc1ccc(Nc2ccc(S(=O)(=O)N3CCCCC3)cc2[N+](=O)[O-])cc1Cl | 7 | 0 | 2 | 3 | 0 | -1 | / | / | / | /
CC(C)(C)NC(=O)C1CCN(C(=O)c2ccco2)CC1 | -4 | 4 | -1 | 2 | 3 | -4 | / | / | / | /
O=C(O)CCCCCN1C(=O)/C(=C/c2cn(-c3ccccc3)nc2-c2cccs2)SC1=S | 3 | 92* | / | 51* | -4 | / | 84* | -18 | 48* | / | CSN deneddyl val=82*;MMP-2 counter-2=-6;Thrombin counter=22*
C=CCN1/C(=C(\C#N)C2=NS(=O)(=O)c3ccccc32)N(C)c2ccccc21 | 2 | 0 | 5 | -7 | -2 | -4 | / | / | / | /
CCn1c2ccccc2c2cc(NC(=O)COC(=O)c3ccccc3F)ccc21 | 3 | 6 | -7 | 2 | 0 | 2 | / | / | / | /
COc1ccc(CC(=O)Nc2ccc(-c3nnc(-c4ccccc4)o3)cc2)cc1OC | 4 | 46* | 0 | 69* | 36* | 1 | 22 | 14 | -17 | 73*
N=c1c2ccccc2nc2n1CCCCCCCCCCC2 | 0 | 1 | 2 | -8 | 0 | -3 | / | / | / | /
O=C(CSC1=NS(=O)(=O)c2ccccc2N1)Nc1nccs1 | 1 | -1 | 6 | -4 | -1 | 0 | / | / | / | /
Cc1ccsc1C(=O)OCC(=O)c1cc(C)n(C)c1C | 3 | 0 | -1 | -3 | -3 | / | / | / | / | /
S=c1[nH]nc(-c2cc(-c3ccccc3)n[nH]2)n1/N=C/c1ccc(Br)s1 | 0 | 36* | -4 | + | 12 | 1 | 91* | 5 | 49* | / | CSN deneddyl val=82*;MMP-2 counter-2=21*;Thrombin counter=2
C=CCCC(=O)N1C[C@H]2CON(C)[C@H]2C[C@H]1c1ccc(N2CCCCC2)cc1 | / | 14 | / | 51* | 43* | / | 56* | 10 | 45* | 45*
C=CCN1C=C/C(=C\C=C(C#N)C#N)c2ccccc21 | -19 | 35* | 15 | 103* | 94* | 16 | 90* | -37 | 89* | 111*
COc1ncnc2c1sc1nc(-c3ccccc3)c3c(c12)CCCC3 | 5 | -1 | -2 | 5 | -1 | -2 | / | / | / | /
CCCCN1C(=O)/C(=C2/Sc3ccccc3N2C)S/C1=N\c1ncn[nH]1 | -1 | 45* | 2 | 66* | 46* | 21 | 97* | -52 | 62* | 75*
CC(=O)c1c(O)c(C)c(O)c2c1OC1=CC(=O)C(C(C)=O)C(=O)[C@@]12C (stereo not given in full) | 2 | 24 | / | 111* | 65* | / | 120* | -22 | 109* | 57*
CCN1/C(=C\c2ccc3cc(C)ccc3[n+]2CC)Sc2cc(C)c(C)cc21 | -169 | 66* | / | 92* | 107* | / | 89* | -140 | 145* | / | CSN deneddyl val=40;MMP-2 counter-2=20*;Thrombin counter=113*
Cc1ccc[n+](-c2nc3ccccc3nc2C(=C=[N-])C#N)c1 | 3 | 63*! | -4 | 49*! | 60* | 15 | 12 | -3 | 3 | 42*
CCOC(=O)CC(=O)CSc1nc2sc(C)cc2c(=O)n1Cc1ccco1 | -1 | 4 | 7 | 12 | 0 | 2 | / | / | / | /
Cn1cc(CN2CCCC(C(=O)Nc3ccc(-c4cccc(F)c4)cc3)C2)cn1 (stereo not given) | 0 | -5 | -1 | 7 | 2 | 0 | / | / | / | /
